In publication PMC12521504 (Communications Biology, 2025):
Like-named read-outs stand apart in the source and are kept apart here.

Tests used:
mouse ACE (mACE) [1] = biological target: T1, mouse ACE (mACE) (Mus musculus, UniProt P09470); assay: Fluorescence-based ACE enzymatic assay with Mca-[…]; format: biochemical
T1 sequence (P09470 35-1312): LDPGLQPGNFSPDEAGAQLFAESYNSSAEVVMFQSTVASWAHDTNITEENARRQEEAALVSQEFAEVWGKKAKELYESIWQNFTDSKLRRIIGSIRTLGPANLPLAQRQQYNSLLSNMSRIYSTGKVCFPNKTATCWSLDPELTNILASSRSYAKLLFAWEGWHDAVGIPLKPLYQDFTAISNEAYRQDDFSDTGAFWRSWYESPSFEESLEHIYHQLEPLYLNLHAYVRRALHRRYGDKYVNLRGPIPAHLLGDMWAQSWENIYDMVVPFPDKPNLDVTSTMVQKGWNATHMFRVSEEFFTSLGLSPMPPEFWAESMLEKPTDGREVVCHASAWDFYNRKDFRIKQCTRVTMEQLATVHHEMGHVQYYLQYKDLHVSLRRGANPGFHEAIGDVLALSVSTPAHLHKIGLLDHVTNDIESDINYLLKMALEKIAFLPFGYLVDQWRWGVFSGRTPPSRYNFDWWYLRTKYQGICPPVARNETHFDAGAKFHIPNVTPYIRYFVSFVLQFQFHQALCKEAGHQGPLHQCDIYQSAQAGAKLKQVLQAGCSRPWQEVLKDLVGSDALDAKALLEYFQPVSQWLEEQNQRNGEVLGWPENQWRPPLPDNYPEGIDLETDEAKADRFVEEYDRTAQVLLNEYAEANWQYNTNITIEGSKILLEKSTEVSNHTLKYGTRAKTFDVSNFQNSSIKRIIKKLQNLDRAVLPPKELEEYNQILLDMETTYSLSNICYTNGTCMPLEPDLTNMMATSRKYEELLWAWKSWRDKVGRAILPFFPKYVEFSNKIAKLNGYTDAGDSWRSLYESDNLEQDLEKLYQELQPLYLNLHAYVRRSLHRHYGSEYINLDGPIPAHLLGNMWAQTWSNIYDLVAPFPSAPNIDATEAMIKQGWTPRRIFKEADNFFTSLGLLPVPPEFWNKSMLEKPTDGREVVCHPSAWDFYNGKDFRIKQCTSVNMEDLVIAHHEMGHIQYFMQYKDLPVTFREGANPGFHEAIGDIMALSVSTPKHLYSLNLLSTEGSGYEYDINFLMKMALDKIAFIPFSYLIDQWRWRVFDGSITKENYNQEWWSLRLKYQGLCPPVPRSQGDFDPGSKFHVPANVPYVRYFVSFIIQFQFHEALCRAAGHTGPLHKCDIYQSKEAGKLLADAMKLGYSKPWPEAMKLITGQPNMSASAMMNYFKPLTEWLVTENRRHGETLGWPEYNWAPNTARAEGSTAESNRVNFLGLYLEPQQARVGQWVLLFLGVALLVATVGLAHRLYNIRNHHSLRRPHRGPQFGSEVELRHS

male ICR-CD1 mice [2] = assay: Tail-flick assay; format: in vivo, mouse; details: for %MPE (group mean): 15 min
Outline: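 Radiant-heat tail-flick in 8-week male ICR-CD1 mice (n = 6–15/group). Beam was calibrated to a 2–4 s baseline, tail tip placed 20–30 mm from the source, cut-off 10 s. Compound was given i.c.v. under isoflurane at 100 µg/mouse (also 75 µg/mouse), alone or with MERF (50 µg/mouse). […] Results are %MPE relative to pre-treatment baseline.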

male ICR-CD1 mice [3] = assay: Hot plate assay; format: in vivo, mouse; details: 15 min
Outline: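 Male ICR-CD1 mice, 8 weeks old (n = 6–15/group), received compound i.c.v. (10 µl, 100 µg/mouse) under isoflurane, alone or with MERF (50 µg/mouse). Mice were placed on a glass platform preheated to 55 °C. Latency to shake, lick or lift the hind paw, or to jump, was timed at set points, with a 60 s cut-off. Results are %MPE = (Test−Baseline)/(60−Baseline) × 100.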

male ICR-CD1 mice [4] = assay: Acetic acid induced writhing test; format: in vivo, mouse; details: for effect of naloxone on analgesia of systemic (i.p.) compound: naloxone 5 mg/kg s.c.
male ICR-CD1 mice [5] = assay: Formalin induced paw licking/lifting test; format: in vivo, mouse; details: 2% formalin
N-domain of mACE = biological target: T2, N-domain of mACE (Mus musculus, UniProt P09470); assay: ACE N-domain specific enzymatic assay with Abz-SDK; format: biochemical
T2 sequence (P09470 35-1312): T1 sequence (P09470 35-1312)

C-domain of mACE = biological target: T3, C-domain of mACE (Mus musculus, UniProt P09470); assay: ACE C-domain specific enzymatic assay with Abz-LFK; format: biochemical
T3 sequence (P09470 35-1312): T1 sequence (P09470 35-1312)

mouse ACE (mACE) [6] = biological target: T1, mouse ACE (mACE); assay: Secondary LC-MS/MS ACE inhibition assay; format: biochemical
[7] = test system: extracellular MERF, Met-enkephalin and Leu-enkephalin levels; format: cell-based, mouse; details: thiorphan 10 μM, raloxifene 500 μM
[8] = compound 100 μg/mouse + MERF 50 μg/mouse i.c.v.
[9] = compound 100 μg/mouse i.c.v. alone
[10] = compound 100 μg/mouse + MERF i.c.v.
[11] = 100 µg/animal i.c.v., 1% acetic acid i.p., 30 min
[12] = 100 µg/animal i.c.v. + naloxone 5 mg/kg s.c.
[13] = 100 µg/animal i.c.v., late phase

With `O=C(c1ccc(OCCN2CCCCC2)cc1)c1c(-c2ccc(O)cc2)sc2cc(O)ccc12` [Raloxifene, raloxifene] the IC50 (mouse ACE (mACE) [1]) was 102 ± 13.2 µM, the “%MPE (group mean)” value (male ICR-CD1 mice [2]; [8]) was 34.28% and the “%MPE (group mean)” value (male ICR-CD1 mice [2]; [9]) was 13.33%. The “%MPE (group mean)” value (male ICR-CD1 mice [3]; [10]) was 25.89%, the “%MPE (group mean)” value (male ICR-CD1 mice [3]; [9]) was 5.52% and the “writhings (group mean)” value (male ICR-CD1 mice [4]; 100 µg/animal i.c.v. + naloxone 5 mg/kg s.c., 1% acetic acid) was 78.75. The “writhings (group mean)” value (male ICR-CD1 mice [4]; [11]) was 51.8, the “effect of naloxone on analgesia of systemic (i.p.) compound” value (male ICR-CD1 mice [4]) was “naloxone failed to reverse the analgesic effect” and the “paw licking/lifting duration, Phase I” value (male ICR-CD1 mice [5]; [12]) was 69.75 s. The “paw licking/lifting duration, Phase II” value (male ICR-CD1 mice [5]; [12]) was 9.25 s, the “paw licking/lifting duration, Phase I” value (male ICR-CD1 mice [5]; 100 µg/animal i.c.v., 0–5 min) was 10 s and the “paw licking/lifting duration, Phase II” value (male ICR-CD1 mice [5]; [13]) was 2 s. It also gave a Ki (N-domain of mACE) of 180 µM, an IC50 (N-domain of mACE; read-out: IC50 N-domain, 40 µM Abz-SDK(Dnp)P-OH, 35 nM mACE) of 320 µM and an IC50 (C-domain of mACE) of 140 µM. It also gave a Ki (C-domain of mACE) of 30 µM.
`C[C@H](CS)C(=O)N1CCC[C@H]1C(=O)O` [Captopril, captopril] was tested, and the “%MPE (group mean)” value (male ICR-CD1 mice [2]; [8]) was 68.31%, the “%MPE (group mean)” value (male ICR-CD1 mice [2]; [9]) was 21.68% and the “%MPE (group mean)” value (male ICR-CD1 mice [3]; [10]) was 51.30%. For the same compound, the “%MPE (group mean)” value (male ICR-CD1 mice [3]; [9]) was 10.32%, the “writhings (group mean)” value (male ICR-CD1 mice [4]; [11]) was 48 and the “writhings (group mean)” value (male ICR-CD1 mice [4]; 50 mg/kg i.p., 1% acetic acid) was 57.66. For the same compound, the “effect of naloxone on analgesia of systemic (i.p.) compound” value (male ICR-CD1 mice [4]) was “reversed by systemic naloxone”, the “paw licking/lifting duration, Phase I” value (male ICR-CD1 mice [5]; [12]) was 73.5 s and the “paw licking/lifting duration, Phase II” value (male ICR-CD1 mice [5]; [12]) was 16.25 s. For the same compound, the “paw licking/lifting duration, Phase I” value (male ICR-CD1 mice [5]; 100 µg/animal i.c.v., 0–5 min) was 16.5 s and the “paw licking/lifting duration, Phase II” value (male ICR-CD1 mice [5]; [13]) was 15 s.
Met-enkephalin-Arg-Phe [MERF] was tested, and the “%MPE (group mean)” value (male ICR-CD1 mice [2]; MERF 50 μg/mouse i.c.v. alone) was 6.27%.
`O=C(O)c1nn(Cc2ccc(Cl)cc2Cl)c2ccccc12` [Lonidamine, lonidamine] was tested, and the “confirmation of HTS findings in dose-response studies” value (mouse ACE (mACE) [1]) was “did not confirm the HTS findings”.
For `Cl.O=C(O)C1CCCN(CCC=C(c2ccccc2)c2ccccc2)C1` (stereo not shown) [SKF 89976A hydrochloride], the “confirmation of HTS findings in dose-response studies” value (mouse ACE (mACE) [1]) was “did not confirm the HTS findings”.
With `O=C(O)CNC(=O)C(CS)Cc1ccccc1` (stereo not shown) [Thiorphan, thiorphan] the IC50 (mouse ACE (mACE) [1]) was 2.36 ± 0.42 µM, the IC50 (mouse ACE (mACE) [6]) was 3.51 ± 0.37 µM and the “effect on Met- and Leu-enkephalin levels” value [7] was “affected the levels of Met- and Leu-enkephalins”. For the same compound, the “%MPE (group mean)” value (male ICR-CD1 mice [2]; [8]) was 40.32%, the “%MPE (group mean)” value (male ICR-CD1 mice [2]; [9]) was 22.45% and the “%MPE (group mean)” value (male ICR-CD1 mice [3]; [10]) was 36.48%. The “%MPE (group mean)” value (male ICR-CD1 mice [3]; [9]) was 13.83%, the IC50 (N-domain of mACE) was 1.3 ± 0.08 µM and the Ki (N-domain of mACE) was 0.71 ± 0.045 µM. For the same compound, the IC50 (C-domain of mACE) was 0.77 ± 0.046 µM, the Ki (C-domain of mACE) was 0.17 ± 0.01 µM and the C/N selectivity factor (C-domain of mACE; N-domain versus C-domain) was 4.2.
`C=CCN1CC[C@]23c4c5ccc(O)c4O[C@H]2C(=O)CC[C@@]3(O)[C@H]1C5` [Naloxone, naloxone] was tested, and the “analgesia of naloxone itself” value (male ICR-CD1 mice [2]; 5 mg/kg s.c.) was “unable to induce analgesia”.
